The list shows a part of the results. Calls of active or inactive are those of the source. Unless noted, no rule for the calls is given here.

The text below walks through data of PubChem BioAssay.

A short description of test [1]: Brca1-Bard1 BiLC signal decrease – luminescence, single concentration, counter-screen for Mdm2/MdmX interaction inhibitor project, confirmation (AID 504668). To be noted: Brca1/Bard1 bimolecular luciferase complementation counterscreen, at 8 µM, stronger effect = higher value. Background: The purpose of a counterscreen is to sort out artefacts and off-target activity.
Test [2] can be described thus: NF-kB reporter suppression in CF airway cells – cell-based, GFP fluorescence, single concentration, confirmation (AID 602472; in the data active = inhibition above about 40%;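 also: stimulus PAF is a Pseudomonas aeruginosa filtrate and not platelet activating factor; plate controls were DMSO wells with stimulus for no effect and unstimulated DMSO wells for full effect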). The settings on record: KKLEB CF airway cells, PAF-induced NF-kB-GFP fluorescence, overnight; at 5 µM; stronger effect = higher value. The essentials:
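Test system: KKLEB immortalized cystic fibrosis airway epithelial cells with NFkB-GFP reporter / Buffer or medium: medium with 2% FBS for cells, serum-free medium for stimulus / Also added: Pseudomonas aeruginosa filtrate (PAF) as NFkB-activating stimulus / Doses: 5 µM single dose / Timing: compound pretreatment 2 h at 37 °C, 5% CO2, then overnight PAF stimulation / Technique: GFP fluorescence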

Test [3] in a line: NFkB reporter suppression in cystic fibrosis bronchial cells – cell-based, uHTS hits, panel, cytotoxicity readout, dose response (AID 624344). The settings on record: CF bronchial epithelial cells, PAF-induced NFkB reporter inhibition, with PAF, run 1; at 79 µM (top of the series) unless noted.
Assay in test [4]: as above
The settings on record: CF bronchial epithelial cells, PAF-induced NFkB reporter inhibition, with PAF, run 2; at 79 µM (top of the series) unless noted.

On to `CCCC(=O)NC(NC(=S)Nc1ccc(N=Nc2ccccc2)cc1)C(Cl)(Cl)Cl` (stereo not given), for which the inhibition in test [1] is 32.4% (active).
On the same count and under the same terms, then `COC(=O)[C@@H]1[C@@H](C#N)C2(c3ccccc3-c3ccccc32)N(c2ccc(Cl)cc2)N1C#N`, with 32.8% (active); and `Cc1nc(SCC(=O)Nc2ccc(S(=O)(=O)N3CCOCC3)cc2)c2c(C)c(C)sc2n1`, with 28.6% (active); and `Cc1cc(C)cc(NC(=O)CSc2ccc(-c3ccccn3)nn2)c1`, with 31.7% (active).
On the same count and under the same terms, then `CCOC(=O)COc1ccc(/C=C/[N+](=O)[O-])c(OCC(=O)OCC)c1`, with 23.7% (active); and `O=C(Nc1nc(-c2ccccc2)cs1)c1ccccc1NS(=O)(=O)c1ccc(F)cc1`, with 25.5% (active).
The same measure, in the same setting: the same measure for `Cc1ccc(Cc2c(C)c(C#N)c3[nH]c4ccccc4n3c2=O)cc1`: 35.8% (active); for `CCOC(=O)C1=C(c2ccccc2)NC(=O)NC1c1ccc(O)c(Cl)c1` (stereo not given): 30.5% (active).
`COc1ccc(/C=C2/SC(=S)N(CCCC(=O)Nc3cccc(O)c3)C2=O)cc1`: the inhibition in test [1] was 28.6% (active).
On the same count and under the same terms, then `CCCCC(=O)NC(c1ccc(N(C)C)cc1)c1ccc2cccnc2c1O` (stereo not given), with 23.7% (active); and `Cc1conc1NC(c1cccs1)c1ccc2cccnc2c1O` (stereo not given), with 31.8% (active).
On to `Cc1nnc(NC(=O)Nc2ccc(Cl)c(Cl)c2)s1`, for which the inhibition in test [1] was 33.4% (active); in test [2] it was 68% (active); in test [3], 91.7%; in test [4], 87.1%.

As a reminder, the inhibition is the relative decrease from the control value, in per cent.
